Hits are enriched below; roughly 1.8% of the tested compounds scored in any of these assays.
EphB4 ephrin blk: antagonists of human EphB4-ephrin-B2 interaction | P54760 | EphB4 LBD / TNYL-RAW-Alexa532 peptide, fluorescence polarization | inhibition, % at 7 µM | hit rate 0.15% among 97,000 | AID 720;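 active = inhibition above the screen-wide mean inhibition plus 3 SD, cut at about 15% in these data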;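 also: 0% = DMSO wells and 100% = excess unlabeled TNYL-RAW peptide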
S1P2 blocker: antagonists of human S1P2 receptor | cell-based S1P2 antagonist assay, inhibition at 5 uM | inhibition, % at 5 µM | hit rate 0.21% among 97,000 | AID 736; in the data active = inhibition above about 45%;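 also: CRE beta-lactamase reporter cells expressing human S1P2 stimulated with S1P; 0% = agonist at EC80 alone and 100% = agonist plus reference antagonist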
S1P2 agonist: agonists of human S1P2 receptor | O95136 | S1P2-expressing cell line, agonist reporter read-out | activation, % at 4.5 µM | hit rate 0.46% among 97,000 | AID 729; in the data active = activation above about 16%;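 also: 0% = vehicle low control and 100% = maximal reference agonist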
HIV Rev-RRE inh: disrupts HIV-1 Rev binding to RRE RNA; hit rate 0.79% among 97,000; Rev peptide-RRE RNA binding, FRET; P05866; inhibition, % at 8 µM;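 active = inhibition above the screen-wide mean plus 3 SD, cut at about 35% in these data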;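 also: 0% = median DMSO wells and 100% = median Neomycin B control wells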
Target sequence (P05866 whole entry, looked up): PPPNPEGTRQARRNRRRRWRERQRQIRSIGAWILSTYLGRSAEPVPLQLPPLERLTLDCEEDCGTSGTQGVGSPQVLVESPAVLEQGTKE
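Probe or stimulus: fluorescein-Rev peptide as binding partner; assay system: Cy5-tagged RRE RNA duplex with fluorescein-tagged Rev peptide; timing: 5 min compound–RNA preincubation, then 15 min with peptide, 25 °C; medium: HEPES pH 7.5 buffer with KCl, MgCl2, NaCl and EDTA; signal: fluorescein-to-Cy5 FRET, 480 nm excitation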
GALR2 antag: antagonists of human galanin receptor 2 (GALR2). hit rate 0.39% among 140,000. GALR2-expressing cells, antagonist mode. O43603. inhibition, % at 4 µM. AID 828; in the data active = inhibition above about 27%;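 also: cells stimulated with galanin 1-16 at roughly its EC80; 0% = agonist challenge control and 100% = basal control without agonist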
Target sequence (O43603 whole entry, looked up): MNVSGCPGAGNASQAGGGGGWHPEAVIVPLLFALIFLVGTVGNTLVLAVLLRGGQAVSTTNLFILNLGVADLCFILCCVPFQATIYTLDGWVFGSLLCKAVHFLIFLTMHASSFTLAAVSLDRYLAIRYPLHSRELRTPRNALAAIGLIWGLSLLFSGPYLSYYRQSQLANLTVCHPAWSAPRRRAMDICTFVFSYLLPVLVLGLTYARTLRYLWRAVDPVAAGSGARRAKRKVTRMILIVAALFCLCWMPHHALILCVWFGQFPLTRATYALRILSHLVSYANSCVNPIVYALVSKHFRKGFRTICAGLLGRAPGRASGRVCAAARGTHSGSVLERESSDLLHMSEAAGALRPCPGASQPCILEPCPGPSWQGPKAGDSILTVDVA
GALR2 agonist: GALR2 (human) receptor agonism | O43603 | GALR2-expressing cells, agonist activation read-out | activation, % (no concentration beside the values) | hit rate 0.48% among 140,000; in the data active = activation above about 5%, passing the limit was not always enough;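 also: 0% = vehicle buffer wells and 100% = reference agonist at full effect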
GALR2 agon conf: GALR2 (human) agonism confirmed. shares compounds with GALR2 agonist. GALR2-expressing cells, agonist activation. activation, % at 5.6 µM. hit rate 10% among 460. AID 864; in the data active = activation above about 8.4%;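 also: 0% = buffer-only vehicle wells and 100% = full reference agonist response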
BLA activ ctr: beta-lactamase activation, GALR2 counterscreen; AID 865; shares compounds with GALR2 agonist; hit rate 10% among 460; activation, % at 5.6 µM; CHO NFAT-bla reporter, beta-lactamase FRET activation;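 active = activation above the screen-wide mean activation plus 3 SD, cut at about 8% in these data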;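 also: 0% = DMSO with PBS wells and 100% = thapsigargin positive control wells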
An asterisk follows results filed as active; . = no result shown.

SMILES | EphB4 ephrin blk | S1P2 blocker | S1P2 agonist | HIV Rev-RRE inh | GALR2 antag | GALR2 agonist | GALR2 agon conf | BLA activ ctr
Cc1nc2ccccc2n1CCc1nc2c3ccccc3nc(SCC(=O)NCc3ccco3)n2n1 | -4 | 1 | -5 | -2 | -1 | 8.7* | -1 | 1
CCOC(=S)SCC(=O)Nc1nc(-c2ccc(Br)cc2)cs1 | . | . | . | . | 8 | 16* | 5 | -4
COc1ccc(-c2cn3c(C)c(C(=O)Nc4ccncc4)sc3n2)cc1 | 5 | 19 | -9 | 6 | 7 | -5 | . | .
CN(C)CCCNC(=S)N1CCn2c(nc3ccccc32)C1 | . | . | . | . | -4 | -1 | . | .
CCOC(=O)N/N=C(\C)c1ccccc1OC(F)F | . | . | . | . | -2 | -2 | . | .
Cc1cc(C)c2c(N)c(C(=O)NCC3CCCCC3)sc2n1 | 1 | -21 | -4 | -1 | 3 | 28* | 0 | 0
CCOC(=O)c1[nH]c2ccc(Cl)cc2c1NC(=O)/C=C/c1ccc2c(c1)OCO2 | . | . | . | . | -5 | 14* | 8.5* | 2
O=C(NCc1ccco1)c1cccc(F)c1 | 9 | 21 | -3 | 9 | -9 | 8 | -1 | -1
Cc1ccc([N+](=O)[O-])cc1NC(=O)C(Sc1ccccc1)c1ccccc1 (centres undefined) | . | . | . | . | 3 | -3 | . | .
COc1ccc(CNC(=O)c2cc3c(=O)n4ccccc4nc3n(Cc3ccco3)c2=N)cc1 | 3 | 2 | 0 | 18 | 8 | -1 | . | .
Nc1c(C(=O)NCCN2CCOCC2)c2nc3ccccc3nc2n1-c1ccc2c(c1)OCO2 | . | . | . | . | -3 | 1 | . | .
O=C(Nc1ccc(Cl)c(Cl)c1)Nc1cc(C(=O)NC2CC2)ccc1Cl | . | . | . | . | 3 | 0 | . | .
CN(Cc1nc(-c2ccccn2)no1)S(=O)(=O)c1ccccc1 | 10 | 23 | -4 | 9 | -10 | 10 | 0 | -2
Cc1ccc(NC(=O)CCC(=O)NNC(=O)c2ccco2)cc1C | -2 | 7 | -11 | 0 | 7 | 18* | -1 | -1
CC1=CC2=NC(=O)/C(=C\c3cc(C)n(-c4ccc(F)cc4)c3C)C(=N)N2O1 | . | . | . | . | -11 | 12* | 8 | 11*
O=C(Cc1n[nH]c(=O)[nH]c1=O)N/N=C/c1cccc(O)c1 | 8 | -14 | -5 | 10 | 2 | 15* | -1 | -2
COc1cccc(N2CCN(c3ncnc4c3[nH]c3ccccc34)CC2C)c1 (centres undefined) | . | . | . | . | 21 | 0 | . | .
COC(=O)Cc1c(C)c2cc(Cl)c(OC(=O)c3ccco3)cc2oc1=O | -3 | -13 | 5 | 15 | 13 | 13* | 1 | 3
O=C(Oc1ccc(F)cc1C(=O)/C=C/c1cccs1)c1cccc([N+](=O)[O-])c1 | 8 | 10 | -4 | 8 | 11 | 39* | 2 | 3
CCCCc1ccc(CC2S/C(=C(\C#N)C(=O)N3CCOCC3)N(c3ccccc3)C2=O)cc1 (centres undefined) | 8 | 17 | -3 | 17 | 0 | 0 | . | .
C1CCC(c2nn3c(-c4n[nH]c5c4CCC5)nnc3s2)CC1 | -1 | -6 | -4 | 15 | -9 | 1 | . | .
Cc1ccc(OCc2nc(-c3ccccn3)n[nH]2)cc1 | 0 | -12 | -2 | 2 | -2 | 73* | -1 | -2
CCOC(=O)c1ccc(NC(=S)N2CCSC2c2ccc(Cl)cc2)cc1 (centres undefined) | . | . | . | . | -22 | 8.8* | 9.4* | 18*
CCCCN1C(=O)C(O)(CC(=O)c2ccccc2OC)c2ccccc21 (centres undefined) | . | . | . | . | 3 | -1 | . | .
COc1cccc(/C=N/NC(=O)CCc2c(C)n[nH]c2C)c1 | 5 | 8 | -4 | 4 | 3 | 14* | -1 | -2
O=C(CSc1ccccn1)Nc1nncs1 | 6 | -7 | -4 | 8 | -15 | -1 | . | .
COc1cc(NC(=O)CN2C(=O)NC(C)(c3ccc4ccccc4c3)C2=O)c(C)cc1[N+](=O)[O-] (centres undefined) | . | . | . | . | -7 | -1 | . | .
O=S(=O)(Nc1nc2ccccc2nc1Nc1cccc(S(=O)(=O)N2CCCCC2)c1)c1ccccc1 | . | . | . | . | -4 | -1 | . | .
Cc1cccc(CC(Cc2nc3ccccc3[nH]2)c2nc3ccccc3[nH]2)c1 (centres undefined) | 5 | -3 | -7 | 12 | -11 | 9 | 15* | 29*

Screening data (PubChem BioAssay)
